These results are taken from article PMC5575737 (Bioorganic & medicinal chemistry letters, 2017).

For data set [1], the system named is H460 cells. Kind of data set: JC-1 mitochondrial membrane potential assay. The format is cell-based.
The test system of data set [2] is four NSCLC lines (NCI-H460, NCI-H1975, A549, HCC827). Kind of data set: MTT cell viability assay, all four lines. Conditions: 72 h, read-out: IC50 values, range over four NSCLC lines. The format is cell-based. The gist of the method: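 Cells were exposed for 72 h, then viability was read by MTT. Test compound was dissolved in DMSO and diluted with water to 1% DMSO, giving at most 0.032% DMSO final in medium. A parallel run used stock in 10% (w/v) 2-HPβCD (≤0.008% final), with 0.008% 2-HPβCD vehicle controls. Cisplatin was dissolved in water. IC50 was the concentration giving 50% loss of viability versus control cells.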

Another data set relates to nine NSCLC lines. Description: NCI-60 one-dose assay, average. It is filed as cell-based, human. Conditions: average over the NSCLC lines tested; single dose 10 μM. The gist of the method:
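The NCI DTP ran the NCI-60 one-dose screen. Cells were plated at densities matched to doubling rate and incubated overnight, then exposed to 10 μM test compound for […]. Growth percentage came from protein density at the end versus the start of exposure. Values were averaged across the nine NSCLC lines.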

A short description of data set [3]: Solubility in water, water/DMSO and 2-HPβCD solutions. It is filed as physicochemical. Conditions: for behaviour on addition of water to the DMSO solution: final 1% DMSO in water.
For data set [4], the system named is H460 cells. Kind of data set: Annexin V apoptosis assay. It is filed as cell-based. The procedure, abridged: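 H460 cells in 6-well plates were treated with the test compound in 10% (w/v) 2-HPβCD aqueous solution or in DMSO. Controls were 2-HPβCD vehicle and cisplatin. Cells were stained with Annexin V-FITC plus propidium iodide and imaged by fluorescence microscopy (20× objective) at 12, 14, 17 and 20 h. Read-outs were green versus green+red fluorescence and membrane blebbing.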

The subject of another data set is DNA. Description: DNA interaction: viscosity and fluorescent intercalator displacement assays. The format is binding.
A further data set concerns C57BL/6 mice. Kind of data set: Preliminary in vivo toxicity study.
The subject of another data set is A549/ATCC. Kind of data set: NCI-60 five-dose assay. The format is cell-based, human. The gist of the method: (§1)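 The NCI DTP ran the NCI-60 five-dose screen. Cells were exposed to the test compound at 10 nM, 100 nM, 1 μM, 10 μM and 100 μM. Read-outs were growth inhibition by 50% (GI50), total growth inhibition (TGI) and 50% lethal concentration (LC50), each relative to control cells.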

Another data set relates to EKVZ. Description: NCI-60 five-dose assay. It is filed as cell-based, human. The procedure, abridged: as §1
The subject of a further data set is HOP-62. Kind of data set: NCI-60 five-dose assay. The format is cell-based, human. The procedure, abridged: as §1
The next data set concerns HOP-92. Kind of data set: NCI-60 five-dose assay. The format is cell-based, human. The procedure, abridged: as §1
For another data set, the system named is NCI-H226. Description: NCI-60 five-dose assay. It is filed as cell-based, human. The gist of the method: as §1
The subject of the next data set is NCI-H460. Kind of data set: NCI-60 five-dose assay. The format is cell-based, human. The procedure, abridged: as §1
For a further data set, the system named is NCI-H522. Kind of data set: NCI-60 five-dose assay. It is filed as cell-based, human. The gist of the method: as §1
For data set [5], the system named is H460 cells. Conditions: cited from earlier work.

With `N#CC(C#N)=NNc1cccc(Cl)c1` [CCCP, carbonylcyanide m-chlorophenylhydrazone, reference compound], the “mitochondrial potential versus media control cells” value in the data set on H460 cells [1] (positive control) is recorded as “mitochondria potential was decreased”.
As to `Cc1n(Cc2ccc3ccccc3c2)cc[n+]1Cc1ccc2ccccc2c1.[Br-]` [Compound 1], the IC50 in data set [2] lay in the range of 660 to 3500 nM. In the data set with nine NSCLC lines, the “Growth % Average” value came to 21.19%. In addition, the “behaviour on addition of water to the DMSO solution” value (from here on “behaviour on addition of water”) in data set [3] is “slight precipitation”.
As for `CCc1n(Cc2ccc3ccccc3c2)cc[n+]1Cc1ccc2ccccc2c1.[Br-]` [Compound 2], the IC50 in data set [2] is 660 to 3500 nM. Besides, in the data set with nine NSCLC lines, the “Growth % Average” value was found to be 4.18%. The “behaviour on addition of water” value in [3] is given as “remained soluble”. The “time at which strong green fluorescence (Annexin V-FITC) was observed” value in the data set with H460 cells [4] (40 μM, water/DMSO solution) came to 1 h. For the same compound, the “time of treatment at which blebbing occurs” value in the data set with H460 cells [4] (2-HPβCD vehicle) was 14 h; with H460 cells [4] (DMSO vehicle) it was 3 h. Further, in the data set with H460 cells [4] (DMSO or 2-HPβCD vehicle, two independent trials), the “mode of cell death” value was “causes apoptosis”. Also, in the data set on DNA, the “interaction with DNA” value is on record as “little to no interaction with DNA”. For the same compound, the “red fluorescence (J-aggregates, intact MMP)” value is given as “apparent decrease in intensity” in the data set on H460 cells [1] (20 μM, 1 hour versus 15 minutes); “minimal red fluorescence” in the data set with H460 cells [1] (40 μM, 30 minutes); “minimal red fluorescence” with H460 cells [1] (40 μM, 1 hour and 2.5 hours). Also, the “clinical observation the day after the second injection” value in the data set on C57BL/6 mice (15 mg/kg IP on day fourteen, two surviving mice) was “both animals were sacrificed due to lethargic movement”. For the same compound, the “body weight after first injection” value in the data set with C57BL/6 mice (20 mg/kg IP) was “sharp decrease in weight”. Besides, the mortality result with C57BL/6 mice (20 mg/kg IP on day zero in 20% 2-HPβCD, day two) is given as “one mouse from the experimental group was found deceased”. Also, the overall toxicity entry in the data set with C57BL/6 mice (20 mg/kg then 15 mg/kg IP) is given as “quite toxic at the doses administered”. Moreover, the average weight loss result with C57BL/6 mice (after second injection, 15 mg/kg IP on day fourteen) is listed as “around 6%”.
Turning to `CCCc1n(Cc2ccc3ccccc3c2)cc[n+]1Cc1ccc2ccccc2c1.[Br-]` [Compound 3], the IC50 in data set [2] lay within 660 to 3500 nM. Also, the “Growth % Average” value with nine NSCLC lines worked out at 2.33%. In addition, in data set [3], the “behaviour on addition of water” value is “remained soluble”.
Turning to `CCCCc1n(Cc2ccc3ccccc3c2)cc[n+]1Cc1ccc2ccccc2c1.[Br-]` [Compound 4], the IC50 in data set [2] was in the range of 660 to 3500 nM. Moreover, in the data set on nine NSCLC lines, the “Growth % Average” value is given as −1.36%. The TGI in the data set on A549/ATCC (A549/ATCC) worked out at 3240 nM; with EKVZ (EKVZ), 3470 nM; in the data set on HOP-62 it was 2750 nM; in the data set with HOP-92, 2350 nM; in the data set on NCI-H226, 2930 nM; in the data set on NCI-H460 it was 2820 nM. This compound gave a TGI with NCI-H522 of 1890 nM. For the same compound, the GI50 stood at 1670 nM with A549/ATCC (Homo sapiens, A549); 1350 nM with EKVZ (Homo sapiens); 1290 nM in the data set on HOP-62 (Homo sapiens); 844 nM in the data set with HOP-92 (Homo sapiens); 1350 nM in the data set with NCI-H226 (Homo sapiens); 1250 nM in the data set on NCI-H460 (Homo sapiens). Besides, the GI50 in the data set on NCI-H522 (Homo sapiens) worked out at 491 nM. Moreover, in data set [3], the “behaviour on addition of water” value is “slight precipitation”.
As for `CC(C)c1n(Cc2ccc3ccccc3c2)cc[n+]1Cc1ccc2ccccc2c1.[Br-]` [Compound 5], in data set [2], the IC50 was 660 to 3500 nM. In data set [3] (10% 2-HPβCD by weight in water), the “solubility in 2-HPβCD solution” value was “mostly soluble”. In addition, the “behaviour on addition of water” value in data set [3] is recorded as “remained soluble”.
As to `Clc1c(Cl)[n+](Cc2ccc3ccccc3c2)cn1Cc1ccc2ccccc2c1.[Br-]` [IS23, 4,5-dichloro-1,3-bis(naphthalen-2-ylmethyl)imidazolium bromide], the “time of morphological changes (cell shrinkage, rounding, detachment)” value in the data set on H460 cells [5] is “within the first hour”.
